Assay outcomes: PubChem, several laboratories
TNAP inh no acc: inhibitors of human TNAP without phosphate acceptor; P05186; inhibition, % at 20 µM; actives 0.26% (n = 200,000); purified TNAP, CDP-star luminescence, 30 min;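 active = tissue-nonspecific alkaline phosphatase inhibition above about 50% at 20 µM in the single-dose screen, limit read from the data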
Target sequence (P05186 whole entry, looked up): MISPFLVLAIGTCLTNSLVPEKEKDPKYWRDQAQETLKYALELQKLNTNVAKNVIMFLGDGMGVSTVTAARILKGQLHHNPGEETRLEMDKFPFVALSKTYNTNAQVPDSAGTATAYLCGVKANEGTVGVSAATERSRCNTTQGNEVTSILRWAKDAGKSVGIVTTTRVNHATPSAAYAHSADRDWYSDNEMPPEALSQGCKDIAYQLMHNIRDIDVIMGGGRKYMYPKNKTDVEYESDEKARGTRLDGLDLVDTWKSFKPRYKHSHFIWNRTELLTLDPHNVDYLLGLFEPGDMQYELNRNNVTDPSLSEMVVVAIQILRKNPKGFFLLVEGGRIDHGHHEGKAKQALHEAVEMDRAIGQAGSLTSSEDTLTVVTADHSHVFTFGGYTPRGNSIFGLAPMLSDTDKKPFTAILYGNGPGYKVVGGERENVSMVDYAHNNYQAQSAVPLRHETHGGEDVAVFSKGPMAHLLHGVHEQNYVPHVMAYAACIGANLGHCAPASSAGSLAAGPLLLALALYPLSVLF
TNAP act hi DEA: activators of human TNAP at high phosphate acceptor concentration | purified TNAP, CDP-star luminescence, 1 M DEA, 30 min; stronger effect = higher value; 0 = EDTA background, 1 = DMSO-only activity | activation factor at 20 µM | 200,000 tested, under 10 active;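 active = activation factor at least 2 at 20 µM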
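Test system – human TNAP · Doses – 20 µM single point · Incubation – 30 min, room temperature · Signal – luminescent substrate turnover signal · Read-out basis – activation factor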
WT yeast gro inh: growth inhibition of WT yeast, mitochondrial fusion screen; actives 2.1% (n = 190,000); AID 1362; inhibition, % at 10 µM; mitochondrial fusion phenotypic screen, WT strain; in the data active = inhibition above about 58%; tested in S. cerevisiae
Arbovirus inh: arbovirus infection inhibition. inhibition, % at 10 µM. arbovirus infection cell-based antiviral screen. actives 0.37% (n = 200,000); in the data active = inhibition above about 30%
TNAP inh hiacc: inhibitors of human TNAP at high phosphate acceptor concentration; actives 0.03% (n = 200,000); inhibition, % at 20 µM; purified TNAP, CDP-star luminescence, 1 M DEA; P05186;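 active = over 50% inhibition of tissue-nonspecific alkaline phosphatase at 20 µM in the single-dose screen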
Of the large screens only hits and unclear results are named; the others gave an inactive call; ! = a repeat was not active. A selection: hits, their analogues and other compounds. The true share with any hit is near 2.6%.

Cc1ccc(C(=O)c2coc3cc([N+](=O)[O-])c(O)c([N+](=O)[O-])c23)cc1	Arbovirus inh 37
S=c1[nH]nc(-c2ccco2)n1/N=C/c1ccc(Cl)cc1	TNAP inh no acc 54.0
C=CCNC(=O)c1onc(CSc2ccc(C(C)C)cc2)c1C(=O)O	Arbovirus inh 36
COc1ccc(NC(=O)N2CCCC(c3nc(-c4ccc(OC)cc4)no3)C2)cc1 (stereo not given)	none
CN(C)CC(C)(C)CNC(=O)c1cc(=O)c2ccccc2o1	none
Cc1c(C=O)c2ccccc2n1CC(=O)NC(C)c1ccccc1 (stereo not given)	none
O=C(COc1c(F)c(F)c(C(F)(F)F)c(F)c1F)Nc1ccc(N2CCOCC2)c(Cl)c1	WT yeast gro inh 70
CC(C)(C)[C@@H]1C=C(C(=O)N2CCN(Cc3ccccc3)CC2)O[C@H](OCc2ccc(CO)cc2)C1	WT yeast gro inh 70
COc1ccc(CCn2c(=S)[nH]c3ccc(N4CCOCC4)cc3c2=O)cc1OC	none
O=[N+]([O-])c1ccc(COc2ccc(-c3[nH]ncc3-c3ccc(Cl)cc3)c(O)c2)cc1	WT yeast gro inh 94
CCN1CC=C2C(C#N)=C(N)C(C#N)(C#N)C(c3cc(Cl)ccc3Cl)C2C1 (stereo not given)	none
O=C(NC(=S)NC1C2CC3CC(C2)CC1C3)C12CC3CC(CC(C3)C1)C2 (stereo not given)	WT yeast gro inh 63.1
CCN1/C(=C/C(C)=C/c2sc3ccccc3[n+]2CC)Sc2ccccc21	TNAP inh no acc 59
O=C(NCCN1CCOCC1)c1ccc(=O)oc1	WT yeast gro inh 62
Cc1ccc(-n2c(C)cc(C3=NNC(=NC4CC4)SC3)c2C)cc1C	WT yeast gro inh 78
Cn1c(-c2sccc2OCc2ccc(Cl)cc2Cl)n[nH]c1=S	WT yeast gro inh 64
COc1ccc(/C(C)=N/NC(=S)Nc2cc(C)ccc2C)cc1	WT yeast gro inh 67.0
Cc1cccc(-n2ncc3c(N(C)Cc4ccccc4)ncnc32)c1	WT yeast gro inh 70.4 (no result: TNAP inh no acc, TNAP act hi DEA, TNAP inh hiacc)
CCN(CC)c1ccc2c(Cl)c(Br)c(=O)oc2c1	WT yeast gro inh 76.6
Nc1nc(-c2ccccc2)c(N=Nc2cccc3ccccc23)s1	WT yeast gro inh 89
CSc1nc2ccc(NS(=O)(=O)c3c(Cl)cccc3Cl)cc2s1	WT yeast gro inh 67
Cc1ccc(C(=O)Nc2ccc(Cl)cc2C)c(Cl)c1	none
O=[N+]([O-])c1ccc(O)c(/C=N/NC2=NS(=O)(=O)c3ccccc32)c1	TNAP inh no acc 73
Cn1c(CCCOc2ccc(Cl)cc2Cl)nnc1SCC(=O)Nc1cccc(F)c1	none
COc1ccc2nc(N3C(=O)CC(Cc4ccc(Cl)cc4)C3=O)sc2c1 (stereo not given)	none
Cc1ccc2nsnc2c1NC(=O)c1cncc(Br)c1	none
O=C(c1ccc(COc2ccc(Cl)cc2)cc1)N1CCCCC1	WT yeast gro inh 60
O=C(Nc1nc(SCc2ccc(F)cc2)ns1)c1ccco1	WT yeast gro inh 68
O=c1c2ccccc2nc(SCc2nc(-c3ccccc3)no2)n1-c1ccc(F)cc1	none
CS(=O)(=O)N(CC(=O)NCc1ccccn1)Cc1ccc(Cl)cc1	none
O=C(CSCc1cnn(-c2ccccc2)c1-n1cccc1)N1CCN(Cc2ccccc2)CC1	WT yeast gro inh 63
Cc1cccc(CSCCNC(=S)Nc2ccccc2)c1	WT yeast gro inh 71
CN1CCCN(c2ncnc3scc(-c4ccc(F)cc4)c23)CC1	none
Cc1cc2nc(/N=C(\N)NC(=O)N3c4ccccc4Sc4ccccc43)nc(C)c2cc1C	none
Cc1ccccc1OCc1n(CC(=O)OC2CC(C)CCC2C(C)C)c2ccccc2[n+]1C (stereo not given)	WT yeast gro inh 62.3
O=C(Nc1ccccn1)C(F)(F)C(F)(F)C(F)(F)C(F)(F)C(=O)Nc1ccccn1	none
CN(C)c1ccc(C(CNS(=O)(=O)c2ccc(F)c(F)c2)c2c[nH]c3ccccc23)cc1 (stereo not given)	WT yeast gro inh 74
COc1ccc(C(=O)Nc2cccc3cccnc23)cc1OC	none
Cc1ccc(NC(=O)C2=C(O)c3ccccc3N(C)S2(=O)=O)cc1	none
CC(/C=N/n1c(-c2ccco2)n[nH]c1=S)=C\c1ccccc1	WT yeast gro inh 73.4
COc1ccc(C2=NN(C(=O)c3cccs3)C(c3ccc(OC)cc3)C2)cc1 (stereo not given)	none
COc1ccc(-c2csc(Nc3ccc(S(=O)(=O)Nc4cc(C)on4)cc3)n2)cc1	Arbovirus inh 30.1
N#C/C(=C\c1cn[nH]c1-c1ccc(Cl)cc1)C(=O)NCc1ccccc1	Arbovirus inh 36.8
COC(=O)c1ccccc1Oc1nc(Cl)cc(OC)n1	none
O=C(NCCN1CCOCC1)C1CCC(=O)N1Cc1ccccc1Cl (stereo not given)	none
C=CCn1c(SCC(=O)Nc2ccc3c(c2)OCO3)nnc1-c1ccccc1	none
O=C(c1cc(C2CC2)nc2ccccc12)N1N=C(C(F)F)CC1(O)C(F)F (stereo not given)	none
CC12CCC(C(=O)N(c3ccccn3)c3ccccn3)(OC1=O)C2(C)C (stereo not given)	none
Cc1ccc(Cc2c[nH]c(=S)s2)cc1	WT yeast gro inh 68.1
c1ccc(-c2nc(-c3cccs3)[nH]c2-c2ccccc2)cc1	none
CCOC(=O)c1c(NC(=O)CSc2ccccc2C(=O)O)sc(C)c1C	Arbovirus inh 33
CCOc1ccc(CCNC(=O)CN2C(=O)NC(CCSC)C2=O)cc1OCC (stereo not given)	none
COc1ccc(-n2nc(C#N)c(Cl)cc2=O)cc1	WT yeast gro inh 67.2
CC(=O)COc1cc(C)cc2oc(=O)c(C)c(C)c12	WT yeast gro inh 66.4
COc1ccccc1NC(=S)N(c1ccccc1)C(C)C	none
CCC(C)NC(=O)C(=O)NCC1CCCN1CC (stereo not given)	none
Cc1cc(C(=O)NCCc2ccc(Cl)cc2)no1	none
Cc1ccc(C(c2nnnn2C(C)(C)C)N(Cc2ccco2)Cc2cccs2)cc1 (stereo not given)	none
COc1cccc(-c2cc(C(=O)N3N=C(C)CC3(O)C(F)F)c3ccccc3n2)c1 (stereo not given)	none
COc1ccc(C(C)=O)cc1CSc1nnc(-c2ccccc2O)n1-c1ccccc1	none
C=CCc1cccc(CNc2nc3ccccc3n2CCC)c1O	WT yeast gro inh 59
O=C(N/N=C/c1c[nH]c2ccccc12)c1[nH]c2ccc(Br)cc2c1-c1ccccc1	WT yeast gro inh 96
O=C(O)c1sc2cc(C(F)(F)F)cnc2c1-c1ccccn1	none
CC(=O)N(Cc1ccccc1)c1nc(-c2ccccc2)cs1	none
